Where a chain is given by its changes, count along the chain named. Read-outs that look alike come from different tables or passages of the source.
Experiments:
[1] = biological target: T1, PaMx33-Acb2 (Pseudomonas phage PaMx33, UniProt A0A1C8HPQ3); test: biochemical; type: binding; conditions: for binding to Acb2 (ITC): WT PaMx33-Acb2
[2] = biological target: T2, Acb2 protein (PaMx33-Acb2) (Pseudomonas phage PaMx33, UniProt A0A1C8HPQ3); test: Native gel; type: binding, P. aeruginosa phage PaMx33; conditions: WT PaMx33-Acb2 14.3 μM
T2 sequence (A0A1C8HPQ3 whole entry): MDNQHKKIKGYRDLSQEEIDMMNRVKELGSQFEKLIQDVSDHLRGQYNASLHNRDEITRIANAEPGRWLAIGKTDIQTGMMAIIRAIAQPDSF

[3] = biological target: T2, Acb2 protein (PaMx33-Acb2); conditions: Figure S1A–B; cited from earlier work
[4] = biological target: T1, PaMx33-Acb2; conditions: WT Acb2; cited from earlier work
[5] = biological target: JBD67-Acb2 (Pseudomonas phage JBD67, UniProt P0DX89); test: ITC binding to JBD67-Acb2; design: species or system P. aeruginosa phage JBD67
Chain of JBD67-Acb2 (P0DX89 whole entry): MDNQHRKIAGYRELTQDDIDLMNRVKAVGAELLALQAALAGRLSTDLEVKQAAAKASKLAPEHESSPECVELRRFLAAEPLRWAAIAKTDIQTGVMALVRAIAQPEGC

[6] = biological target: T4-Acb2 (Enterobacteria phage T4, UniProt P13314); test: ITC binding to T4-Acb2; design: species or system Escherichia phage T4
Chain of T4-Acb2 (P13314 whole entry): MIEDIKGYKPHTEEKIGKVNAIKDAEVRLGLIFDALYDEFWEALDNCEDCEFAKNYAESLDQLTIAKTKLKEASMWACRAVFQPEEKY

[7] = biological target: T3, Y11A Acb2 mutant (Pseudomonas phage PaMx33, UniProt A0A1C8HPQ3, Y11A); conditions: method not stated here; cited from earlier work
T3 sequence (A0A1C8HPQ3 whole entry Y11A): as the sequence (A0A1C8HPQ3 whole entry) above, with Y11A counted along it

[8] = biological target: T4, K26A Acb2 mutant (Pseudomonas phage PaMx33, UniProt A0A1C8HPQ3, K26A); conditions: method not stated here; cited from earlier work
T4 sequence (A0A1C8HPQ3 whole entry K26A): as the sequence (A0A1C8HPQ3 whole entry) above, with K26A counted along it

[9] = biological target: T5, CHI14-Acb2 (Serratia phage CHI14, UniProt A0A1Z1LXK7); test: ITC binding to CHI14-Acb2
T5 sequence (A0A1Z1LXK7 1-96): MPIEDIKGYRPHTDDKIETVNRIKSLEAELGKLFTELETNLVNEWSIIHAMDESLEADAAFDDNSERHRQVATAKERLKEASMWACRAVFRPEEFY

[10] = biological target: T5, CHI14-Acb2; test: Native gel shift assay with CHI14-Acb2; type: binding
Method in brief: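 Recombinant Acb2, expressed in E. coli BL21 (DE3) with 12 h induction at 18°C, was purified as a His6-SUMO fusion on Ni-NTA, cut with Ulp1, then gel-filtered in 10 mM Tris-HCl pH 8.0, 500 mM NaCl, 5 mM DTT. Protein (14.3 μM) was preincubated 10 min at 18°C with cyclic dinucleotides (1.8, 3.6, 7.2 μM). Samples were run on 5% native polyacrylamide gels and stained with Coomassie blue.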

[11] = biological target: NucC (Pseudomonas aeruginosa, UniProt P0DTF8); test: In vitro NucC activity assay; type: biochemical, P. aeruginosa strain ATCC 27853 (Pa278); conditions: cA3 5 nM
[12] = biological target: T6, D61R mutant of T4-Acb2 (Enterobacteria phage T4, UniProt P13314, D61R); test: ITC binding to T4-Acb2 D61R mutant; design: species or system Escherichia phage T4
T6 sequence (P13314 1-88 D61R): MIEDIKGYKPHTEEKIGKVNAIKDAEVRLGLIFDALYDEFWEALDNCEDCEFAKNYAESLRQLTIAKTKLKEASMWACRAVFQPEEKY

[13] = biological target: T4, K26A Acb2 mutant; test: Native gel shift assay with Acb2 K26A mutant; type: binding, P. aeruginosa phage PaMx33
[14] = biological target: T1, PaMx33-Acb2; test: HPLC analysis of cA3 binding and release by Acb2; design: species or system P. aeruginosa phage PaMx33
[15] = biological target: T3, Y11A Acb2 mutant; test: Native gel shift assay with Acb2 Y11A mutant; type: binding, P. aeruginosa phage PaMx33
[16] = biological target: T7, Acb2 T74A mutant (Pseudomonas phage PaMx33, UniProt A0A1C8HPQ3, T74A); test: ITC binding to PaMx33-Acb2 T74A mutant; design: species or system P. aeruginosa phage PaMx33
T7 sequence (A0A1C8HPQ3 1-93 T74A): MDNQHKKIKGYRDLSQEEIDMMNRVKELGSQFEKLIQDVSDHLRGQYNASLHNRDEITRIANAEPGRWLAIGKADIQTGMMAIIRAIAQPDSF

[17] = biological target: T8, Acb2 R67A mutant (Pseudomonas phage PaMx33, UniProt A0A1C8HPQ3, R67A); test: ITC binding to PaMx33-Acb2 R67A mutant; design: species or system P. aeruginosa phage PaMx33; conditions: in vitro
T8 sequence (A0A1C8HPQ3 1-93 R67A): T7 sequence (A0A1C8HPQ3 1-93 T74A) with R67A, A74T

[18] = biological target: the molecule itself; test: crystal structure
[19] = biological target: T9, NucC (Pseudomonas aeruginosa, UniProt P0DTF8); test: In vitro NucC activity assay; type: biochemical, P. aeruginosa strain ATCC 27853 (Pa278); conditions: NucC 10 nM, cA3 5 nM, Acb2 50 nM
T9 sequence (P0DTF8 whole entry, looked up): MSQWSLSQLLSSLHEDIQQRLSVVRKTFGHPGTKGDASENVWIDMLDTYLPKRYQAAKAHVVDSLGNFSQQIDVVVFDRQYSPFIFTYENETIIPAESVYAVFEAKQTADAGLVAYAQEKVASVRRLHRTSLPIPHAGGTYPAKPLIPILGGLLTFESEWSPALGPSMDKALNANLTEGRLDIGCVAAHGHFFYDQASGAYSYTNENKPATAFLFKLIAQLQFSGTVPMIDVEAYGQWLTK

T1 sequence (A0A1C8HPQ3 whole entry): as the sequence (A0A1C8HPQ3 whole entry) above

Nc1nc2c(ncn2[C@@H]2O[C@@H]3COP(=O)(O)O[C@@H]4[C@H](O)[C@@H](COP(=O)(O)O[C@H]3[C@H]2O)O[C@H]4n2cnc3c(N)ncnc32)c(=O)[nH]1 [3’,2’-cGAMP]
Kd [1]: ~298 nM
shift of the Acb2 protein / binding (native gel) [2]: significant shift

Nc1ncnc2c1ncn2[C@@H]1O[C@@H]2COP(=O)(O)O[C@H]3[C@@H](O)[C@H](n4cnc5c(N)ncnc54)O[C@@H]3COP(=O)(O)O[C@H]2[C@H]1O [3’,3’-cAA, c-di-AMP]
binding to Acb2 (previous work) [3]: binds

Nc1nc2c(ncn2[C@@H]2O[C@@H]3COP(=O)(O)O[C@H]4[C@@H](O)[C@H](n5cnc6c(N)ncnc65)O[C@@H]4COP(=O)(O)O[C@H]3[C@H]2O)c(=O)[nH]1 [3’,3’-cGAMP]
Kd [4]: ~87 nM
Kd [5]: ~99 nM
Kd [6]: ~84.4 nM
binding to Y11A Acb2 mutant [7]: lose their binding
binding to K26A Acb2 mutant [8]: lose their binding
Kd [9]: ~62.4 nM
binding to Acb2 (previous work) [3]: binds
shift of the CHI14-Acb2 protein (native gel) [10]: almost no shift

Nc1nc2c(ncn2[C@@H]2O[C@@H]3COP(=O)(O)O[C@H]4[C@@H](O)[C@H](n5ccc(=O)[nH]c5=O)O[C@@H]4COP(=O)(O)O[C@H]3[C@H]2O)c(=O)[nH]1 [3’,3’-cUG, 3’,3’-c-UMP-GMP]
binding to Acb2 (previous work) [3]: binds

O=c1ccn([C@@H]2O[C@@H]3COP(=O)(O)O[C@H]4[C@@H](O)[C@H](n5ccc(=O)[nH]c5=O)O[C@@H]4COP(=O)(O)O[C@H]3[C@H]2O)c(=O)[nH]1 [3’,3’-cUU, 3’,3’-c-di-UMP]
binding to Acb2 (previous work) [3]: binds

Nc1ncnc2c1ncn2[C@@H]1O[C@@H]2COP(=O)(O)O[C@H]3[C@@H](O)[C@H](n4cnc5c(N)ncnc54)O[C@@H]3COP(=O)(O)O[C@H]3[C@@H](O)[C@H](n4cnc5c(N)ncnc54)O[C@@H]3COP(=O)(O)O[C@H]2[C@H]1O [cA3, 3’3’3’-cyclic AMP-AMP-AMP]
DNA cleavage activity of NucC ([11]; NucC 10 nM): activates
NucC activity with cA3 released after proteolysis of WT Acb2 ([11]; Acb2 50 nM, proteinase K 1 μM): again activated
binding (ITC) [12]: unable to bind
Kd [1]: ~1.5 nM
binding / shift (native gel) [13]: significant shift
shift of the Acb2 protein / binding (native gel) [2]: significant shift
remaining cA3 after incubation with Acb2 (HPLC) ([14]; 40 μM Acb2, 4 μM cA3): depletes any detectable molecules
cA3 after proteolysis of Acb2 (HPLC) ([14]; proteinase K treatment): released back into the buffer unmodified
Kd [5]: ~3.5 nM
binding (ITC) ([6]; T4-Acb2): does not bind
binding / shift (native gel) [15]: significant shift
Kd [16]: ~291 nM
binding (ITC) ([9]; CHI14-Acb2): does not bind
binding (ITC) [17]: abolished

Nc1ncnc2c1ncn2[C@@H]1O[C@@H]2COP(=O)(O)O[C@H]3[C@@H](O)[C@H](n4cnc5c(N)ncnc54)O[C@@H]3COP(=O)(O)O[C@H]3[C@@H](O)[C@H](n4cnc5c(N)ncnc54)O[C@@H]3COP(=O)(O)O[C@H]3[C@@H](O)[C@H](n4cnc5c(N)ncnc54)O[C@@H]3COP(=O)(O)O[C@H]3[C@@H](O)[C@H](n4cnc5c(N)ncnc54)O[C@@H]3COP(=O)(O)O[C@H]3[C@@H](O)[C@H](n4cnc5c(N)ncnc54)O[C@@H]3COP(=O)(O)O[C@H]2[C@H]1O [cA6]
shift of the Acb2 protein / binding (native gel) [2]: does not shift

Nc1nc2c(ncn2[C@@H]2O[C@@H]3COP(=O)(O)O[C@H]4[C@@H](O)[C@H](n5cnc6c(N)ncnc65)O[C@@H]4COP(=O)(O)O[C@H]4[C@@H](O)[C@H](n5cnc6c(N)ncnc65)O[C@@H]4COP(=O)(O)O[C@H]3[C@H]2O)c(=O)[nH]1 [cAAG, 3’3’3’-cAAG]
Kd [1]: ~2.7 nM
shift of the Acb2 protein / binding (native gel) [2]: significant shift

Nc1ccn([C@@H]2O[C@@H]3COP(=O)(O)O[C@H]3[C@H]2O)c(=O)n1 [cCMP]
binding to Acb2 (ITC) [1]: does not bind
shift of the Acb2 protein / binding (native gel) [2]: does not bind

O=c1ccn([C@@H]2O[C@@H]3COP(=O)(O)O[C@H]3[C@H]2O)c(=O)[nH]1 [cUMP]
binding to Acb2 (ITC) [1]: does not bind
shift of the Acb2 protein / binding (native gel) [2]: does not bind

B1: Acb2 from P. aeruginosa phage PaMx33 (natural protein, Pseudomonas aeruginosa phage PaMx33, UniProt A0A1C8HPQ3 1-93, looked up)
chain: T7 sequence (A0A1C8HPQ3 1-93 T74A) with A74T
stoichiometry N [18]: 6

B2: WT Acb2: anti-CBASS protein Acb2 from P. aeruginosa phage PaMx33, cyclic oligonucleotide sponge (protein)
chain: T7 sequence (A0A1C8HPQ3 1-93 T74A) with A74T
modifications: left off: His6-SUMO, end not stated, cleaved
effect on cA3-activated NucC activity [19]: significantly decreased

From publication PMC11102597 (Molecular cell, 2023)
